Entries after “also recorded” stand apart in the source; their conditions may differ.
Tests used:
[1] = target: T1, SmARG (S. mansoni arginase) (Schistosoma mansoni, UniProt Q6WVP6); assay: Isothermal titration calorimetry of SmARG–inhibitor complexes; format: binding; details: ITC Kd
T1 sequence (Q6WVP6 1-364): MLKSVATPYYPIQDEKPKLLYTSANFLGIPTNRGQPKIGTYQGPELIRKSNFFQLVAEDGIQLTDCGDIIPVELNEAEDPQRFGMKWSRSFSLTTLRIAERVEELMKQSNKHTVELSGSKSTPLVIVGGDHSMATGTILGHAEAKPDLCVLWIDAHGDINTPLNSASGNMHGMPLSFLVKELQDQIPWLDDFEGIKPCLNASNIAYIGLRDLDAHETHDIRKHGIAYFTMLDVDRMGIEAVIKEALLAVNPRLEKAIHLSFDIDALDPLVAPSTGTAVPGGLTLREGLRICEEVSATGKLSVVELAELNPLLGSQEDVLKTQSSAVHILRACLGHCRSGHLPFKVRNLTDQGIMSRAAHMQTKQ

human arginase I [2] = assay: Isothermal titration calorimetry, human arginase I; format: binding; details: ITC Kd, human arginase I versus SmARG
S. mansoni schistosomula = assay: Helminth fluorescence bioassay; format: cell-based, Schistosoma mansoni; details: 100 μM, in vitro cocultivation
Outline: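 S. mansoni schistosomula were mechanically transformed and exposed to test compound at 100 μM final. Incubation was 24 h (also 72 h) at 37 °C in humidified 5% CO2. Viability was then scored by the helminth fluorescence bioassay, in duplicate.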

human arginase I [3] = details: cited from earlier work
[4] = target: T1, SmARG (S. mansoni arginase); assay: Colorimetric arginase activity assay; format: biochemical; details: Figure S2b
Outline: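 Recombinant SmARG was expressed in E. coli BL21(DE3) and purified by Talon affinity then size exclusion into bicine pH 8.5 with 100 μM MnCl2. Reactions used 0.5–50 mM L-arginine in 50 mM EPPS pH 8.5 with 100 μM MnCl2, started with 1 μM enzyme at 21 °C and stopped after 1 min with acid/α-isonitrosopropiophenone. Samples were heated 1 h at 90 °C and urea read at A550. Ki came from a competitive-inhibition Michaelis–Menten fit, in triplicate.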

Row | SMILES | enhancement of affinity compared with the parent SmARG–ABH complex [1] [fold] | schistosomula viability or morphology (S. mansoni schistosomula; 24 h, 37 °C, absence of host) | schistosomula viability or morphology (S. mansoni schistosomula; 72 h (data not shown)) | other results
1 | N[C@@](CCCCB(O)O)(C(=O)O)C1CCN(Cc2ccc(Cl)c(Cl)c2)CC1 (racemic) [ABHDP, (R)-2-amino-6-borono-2-[1-(3,4-dichlorobenzyl)piperidin-4-yl]hexanoic acid] | 5 | – | – | –
2 | N[C@@H](CCCCB(O)O)C(=O)O [ABH, 2(S)-amino-6-boronohexanoic acid] | – | no significant difference; also recorded: do not affect parasite viability | no significant difference | tighter binding to human arginase I than to SmARG (human arginase I [2]): 260 fold; preferential inhibition of human arginase I compared with nor-NOHA (human arginase I [3]): at least 10 fold
3 | N[C@](CCCCB(O)O)(CCN1CCCCC1)C(=O)O [ABHPE, (R)-2-amino-6-borono-2-[2-(piperidin-1-yl)ethyl]hexanoic acid] | 2 | – | – | –
4 | Cl.O=C(O)CCP(CCC(=O)O)CCC(=O)O [TCEP, Tris(2-carboxyethyl)phosphine hydrochloride] | – | – | – | SmARG activity in the presence of reducing reagents [4]: severely attenuated
5 | N=C(NO)NCC[C@H](N)C(=O)O [nor-NOHA, nor-N-hydroxy-L-arginine] | – | no significant difference; also recorded: do not affect parasite viability | no significant difference | more effective than ABH in binding to SmARG ([1]; N-hydroxyguanidinium moiety versus tetrahedral boronate anion of ABH): ~4 fold
